This is an account of results in ChEMBL document CHEMBL1156906, “Synthesis and structure-activity relationship of botryllamides that block the ABCG2 multidrug transporter” (Bioorg Med Chem Lett, 2010).

Structures are written as SMILES. pIC50: −log10 of the molar value.

The target in the assay is T1, Broad substrate specificity ATP-binding cassette transporter ABCG2 (Homo sapiens, UniProt Q9UNQ0).
T1 sequence (Q9UNQ0 whole entry): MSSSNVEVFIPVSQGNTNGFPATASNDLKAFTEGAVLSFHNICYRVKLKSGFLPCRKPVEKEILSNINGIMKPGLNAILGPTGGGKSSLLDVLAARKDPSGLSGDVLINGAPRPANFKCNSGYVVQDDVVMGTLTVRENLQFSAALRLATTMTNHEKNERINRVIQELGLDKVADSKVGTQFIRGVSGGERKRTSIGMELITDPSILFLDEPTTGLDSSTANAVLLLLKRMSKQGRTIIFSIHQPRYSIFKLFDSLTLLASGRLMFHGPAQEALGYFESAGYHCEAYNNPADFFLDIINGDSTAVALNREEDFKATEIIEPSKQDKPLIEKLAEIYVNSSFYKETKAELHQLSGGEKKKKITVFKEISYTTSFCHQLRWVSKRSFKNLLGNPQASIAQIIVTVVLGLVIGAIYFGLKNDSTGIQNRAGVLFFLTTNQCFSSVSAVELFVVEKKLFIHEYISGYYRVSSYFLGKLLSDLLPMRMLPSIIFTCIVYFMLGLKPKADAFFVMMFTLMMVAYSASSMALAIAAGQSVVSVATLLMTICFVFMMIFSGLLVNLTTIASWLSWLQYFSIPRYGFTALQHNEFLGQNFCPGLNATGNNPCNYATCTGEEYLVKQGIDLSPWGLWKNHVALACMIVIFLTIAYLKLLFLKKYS
Description: Inhibition of ABCG2 expressed in human NCI-H460/MX20 cells assessed as accumulation of ABCG2 substrate pheophorbide-A. The assay is classed as cell-based. In a few lines: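 Cell-based assay in cells overexpressing ABCG2, measuring intracellular accumulation of the fluorescent ABCG2 substrate pheophorbide-a. Medium removed and cells washed with PBS before reading intracellular fluorescence. […] IC50 reported ± SD.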
Usually pIC50 stands for the negative decadic logarithm of the IC50, by convention in mol/L. As for `CO/C(=C\c1ccc(O)c(O)c1)C(=O)N/C=C/c1ccc(O)cc1`, the pIC50 is 4.73. Then `CO/C(=C\c1ccc(OC)cc1)C(=O)N/C=C/c1ccc(O)cc1`, with 5.19. In the case of `CO/C(=C\c1ccc(O)cc1)C(=O)NCC(O)c1ccc(O)cc1` (configuration not stated), the negative logarithm of the IC50 (pIC50) was under 4.00. To `CO/C(=C\c1ccc(OCc2ccccc2)cc1)C(=O)N/C=C/c1ccc(O)cc1` belongs under 4.00. With `CO/C(=C\c1ccc(O)cc1)C(=O)O`, the pIC50 is under 4.00. On to `COC(Cc1ccc(O)cc1)C(=O)NCCc1ccc(O)cc1` (configuration not stated), for which the pIC50 was under 4.00. Then `CO/C(=C\c1ccc(O)cc1)C(=O)NCCc1ccc(O)cc1`, with 4.60.

Consider `CO/C(=C\c1ccccc1)C(=O)N/C=C/c1ccc(O)cc1`, for which the pIC50 is 4.81. Then `COC(Cc1ccc(O)cc1)C(=O)N/C=C/c1ccc(O)cc1` (configuration not stated), with under 4.00; and `CO/C(=C\c1cc(Br)c(O)c(Br)c1)C(=O)N/C=C/c1ccc(O)cc1`, with 4.95.

Turning to `O=C(/C=C/c1ccc(O)cc1)N/C=C/c1ccc(O)cc1`, the negative-log IC50 (pIC50) was under 4.00. For the compound `CO/C(=C\c1cc(Br)c(O)c(Br)c1)C(=O)N/C=C/c1ccc(OC(C)=O)cc1`, the pIC50 was 4.63.
